Assay results reported in ChEMBL document CHEMBL1124395, “Studies on bioactive compounds. 13. Synthesis and lack of growth-inhibitory properties of cyclohexane-1,2,4-triol 1,2-diesters, which resemble ring C of the phorbol ester molecule” (J Med Chem, 1989).

Legend:
[1] = Concentration which cause half-maximal Lactate dehydrogenase in […]
Procedure, shortened: (§1)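 A549 cells (1 × 10^5/well) exposed 24 h to compound in medium with only 1% fetal calf serum; diacylglycerols added 3 times at 6-hourly intervals. Supernatant briefly centrifuged and kept on ice, then LDH activity read spectrophotometrically. Maximal releasable LDH came from control cells lysed with 1% Triton X-100. Half-maximal release was obtained by linear regression of the linear part of curves (≥5 concentrations, four experiments).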

Homo sapiens = species on record: Homo sapiens; test: Concentration which cause half-maximal growth inhibition of human A549 lung carcinoma cell line; type: functional
Procedure, shortened: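 A549 human lung carcinoma cells ((2-5) × 10^4/well) grown in Ham's F12 with 10% fetal calf serum under 95% air/5% CO2 with compound for 4-5 days, until controls were confluent. Medium and compound were renewed every 2 days; diacylglycerols were added three times daily at 6-h intervals for 3 days. Final DMSO was ≤0.5%. Cells were trypsinised and counted by hemocytometer or Coulter counter. The 50% growth-inhibitory concentration was taken by linear regression (≥5 concentrations, four experiments).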

[2] = Concentration which cause half-maximal Lactate dehydrogenase release in […]; procedure, shortened: as §1

Compound | LC50 [1] [µM] | IC50 (Homo sapiens) [µM] | LC50 [2] [µM]
CCCCCCCC(=O)O[C@H]1CC[C@H](O)C[C@@H]1OC(=O)CCCCCCC | 46 | 58 | 
CCCCCCCC(=O)O[C@@H]1CC[C@H](O)C[C@H]1OC(=O)CCCCCCC | 36 | 43 | 
CCCCCCCC(=O)OC[C@@H](CO)OC(=O)CCCCCCC | 56 | 44 | 
CCCCCCCC(=O)O[C@H]1CC[C@H](O)C[C@H]1OC(=O)CCCCCCC |  | 49 | 31
CCCCCCCCCCCCCC(=O)O[C@@]12[C@H](OC(C)=O)[C@@H](C)[C@@]3(O)[C@@H](C=C(CO)C[C@]4(C)C(=O)C(C)=C[C@@H]34)[C@@H]1C2(C)C |  |  | > 1
CCCCCCCC/C=C\CCCCCCCC(=O)OCC(CO)OC(C)=O (stereo unspecified) |  | 70 | 75
